Assay results reported in ChEMBL document CHEMBL1154487, “Synthesis, chemical and biological studies on new Fe(3+)-glycosilated beta-diketo complexes for the treatment of iron deficiency” (Eur J Med Chem, 2008).
The source made the active and inactive calls. No cut-off for these calls is given here.

Assays:
[1] = Cytotoxicity against african green monkey Vero cells at 600 uM; type: cell-based; details: chlorocebus sabaeus, read-out: INH
In short: (§1)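 Vero cells (African green monkey kidney) were grown in MEM with 10% heat-inactivated FCS at 37 °C in 5% CO2. Cells were seeded at 4×10^4 cells/well and grown 72 h with a range of compound concentrations. They were then methanol-fixed, stained with crystal violet, and the dye was extracted into acidic isopropanol and read at 540 nm. Survival is % of untreated control, mean ± SD of 3 experiments, each in triplicate.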

[2] = Amount of free iron in Fe3+/ligand system at pH 2; details: buffer
[3] = Protonation constant, pKa by spectrophotometric method; type: physicochemical
In short: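 Aqueous ligand solutions (2.5×10−5 M) were titrated spectrophotometrically, adjusting pH from 1 to 11 with concentrated NaOH or HCl. The UV absorbance maximum (320–365 nm) was followed versus pH. Protonation constants were computed from the spectral data.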

[4] = Chemical stability in phosphate buffer at pH 7 after 8 hrs; type: physicochemical
In short: (§2)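 The ligand was held at 5×10−5 M in 10−2 M phosphate buffer, pH 7, at 37 °C and constant ionic strength. Degradation was followed as the change in absorbance at 345 nm. First-order kinetics were taken from ln(At/A0) versus time.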

Liver microsomes [5] = experiment: Antioxidant activity against ferric ion (Fe3+-ADP)-induced lipid peroxidation in rat liver microsomes; details: Microsome
[6] = Chemical stability in phosphate buffer at pH 7; type: physicochemical; in short: as §2
[7] = Protonation constant, pKa by potentiometric method; type: physicochemical
In short: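 Potentiometric titration of 3×10−3 M ligand in water at 25.0 °C, ionic strength 0.1 M (NaNO3), under nitrogen. The titrant was 1×10−2 M NaOH, over pH 2–10, with 600–720 s per point. At least 10 titrations of 40 points each were run, and constants were refined by least squares.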

[8] = Octanol-water partition coefficient, log P after 4 hrs by shake flask method; type: physicochemical
In short: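 Shake-flask method at pH 7.0 (phosphate buffer). Water presaturated with n-octanol was mixed with the ligand or the Fe:L 1:3 system (10−4 M stock) and shaken at 37 °C for 4 h. After phase separation, aqueous concentration was measured spectrophotometrically. Log P is the log of the octanol/water concentration ratio.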

[9] = Cytotoxicity against african green monkey Vero cells at 800 uM; type: cell-based; details: chlorocebus sabaeus, read-out: INH; in short: as §1
Vero [10] = experiment: Cytotoxicity against african green monkey Vero cells; type: cell-based; details: Chlorocebus sabaeus; in short: as §1
Liver microsomes [11] = experiment: Antioxidant activity against ferric ion (Fe3+-ADP)-induced lipid peroxidation in rat liver microsomes after 30 mins; details: Microsome
[12] = Chemical stability in phosphate buffer at pH 7 after 1 hr; type: physicochemical; details: pH 7, 1 h
[13] = Cytotoxicity against african green monkey Vero cells at 10 uM; type: cell-based; details: chlorocebus sabaeus, read-out: INH
[14] = Cytotoxicity against african green monkey Vero cells at 5 uM; type: cell-based; details: chlorocebus sabaeus, read-out: INH
Vero [15] = experiment: Cytotoxicity against african green monkey Vero cells at 400 uM; type: cell-based; details: chlorocebus sabaeus; in short: as §1

| Compound | Activity [2] [%] | pKa [3] | Degradation % at 8 h [4] [%] | half-life [6] [h] | pKa [7] | logP at 4 h [8] | Stability [12] | cytotoxicity at 600 µM [1] [%] | Activity (Liver microsomes [5]) | cytotoxicity at 800 µM [9] [%] | IC50 (Vero [10]) [µM] | Activity (Liver microsomes [11]) | cytotoxicity at 10 µM [13] [%] | cytotoxicity at 5 µM [14] [%] | Activity (Vero [15]) [%] |
| --- | --- | --- | --- | --- | --- | --- | --- | --- | --- | --- | --- | --- | --- | --- | --- |
| O=C(O)[C@H](O)[C@@H](O)[C@H](O)[C@H](O)CO [GLUCONIC ACID] | 60 | – | – | – | – | – | – | – | – | – | – | – | – | – | – |
| COc1cc(/C=C/C(=O)CC(=O)/C=C/c2ccc(O)c(OC)c2)ccc1O [CURCUMIN] | – | – | – | 0.167 | – | – | Unstable | – | – | – | – | – | 20 | 10 | – |

Further lines, with some results ahead:

| Activity [2] [%] | pKa [3] | Degradation % at 8 h [4] [%] | half-life [6] [h] | pKa [7] | logP at 4 h [8] | Stability [12] | Compound | cytotoxicity at 600 µM [1] [%] | Activity (Liver microsomes [5]) | cytotoxicity at 800 µM [9] [%] | IC50 (Vero [10]) [µM] | Activity (Liver microsomes [11]) | cytotoxicity at 10 µM [13] [%] | cytotoxicity at 5 µM [14] [%] | Activity (Vero [15]) [%] |
| --- | --- | --- | --- | --- | --- | --- | --- | --- | --- | --- | --- | --- | --- | --- | --- |
| 30 | 9.22 | < 10 | > 100 | 9.26 | 0.39 | – | CC(=O)/C=C(O)/C=C/c1ccc(O[C@@H]2O[C@H](CO)[C@@H](O)[C@H](O)[C@H]2O)cc1 | 2 | inactive | 40 | – | – | – | – | – |
| 40 | 8.73 | < 10 | > 100 | 8.75 | 0.13 | – | COc1cc(/C=C/C(O)=C/C(C)=O)ccc1O[C@@H]1O[C@H](CO)[C@@H](O)[C@H](O)[C@H]1O | 40 | – | 65 | 700 | Active | – | – | – |
| 20 | 8.03 | < 10 | > 100 | 8.03 | 0.32 | – | CC(=O)/C=C(O)/C=C/c1ccc(O[C@@H]2O[C@H](CO)[C@@H](O)[C@H](O)[C@H]2O)c(O)c1 | – | inactive | 20 | – | – | – | – | 10 |
